In ChEMBL document CHEMBL3785059, “LC-MS-Guided Isolation of Penicilfuranone A: A New Antifibrotic Furancarboxylic Acid from the Plant Endophytic Fungus Penicillium sp. sh18” (J Nat Prod, 2016) one finds inhibition and Activity data, which are given here for two compounds.

The source made the active and inactive calls. The rule behind the calls is not given here.

For data set [1], the target named is T1, Mothers against decapentaplegic homolog 2/homolog 3 (Rattus norvegicus) (UniProt O70436+P84025). Kind of data set: Inhibition of TGF-beta1-induced Smad2/3 phosphorylation in rat HSC-T6 cells at 10 uM after 1 hr by Western blot analysis. It counts as cell-based. In short, it runs like this:
(§1)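 HSC-T6 (rat; RPMI 1640) or LX-2 (human; DMEM) cells with 10% FBS, passages 18-25, were grown to 70% confluence and serum-starved 24 h. They were preincubated 2 h with test agent or DMSO, then exposed to TGF-β1 at a final 10 ng/mL for 1 h. Blots of 30 μg lysate were probed for phospho-Smad2/3 and Smad7, then reprobed for total Smad2/3 and β-actin.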

Data set [2] deals with T2, Mothers against decapentaplegic homolog 2/homolog 3 (Homo sapiens) (UniProt P84022+Q15796). Kind of data set: Inhibition of TGF-beta1-induced Smad2/3 phosphorylation in human LX2 cells at 10 uM after 1 hr by Western blot analysis. It counts as cell-based. The gist of the method: as §1
T2 sequence (P84022 whole entry, looked up): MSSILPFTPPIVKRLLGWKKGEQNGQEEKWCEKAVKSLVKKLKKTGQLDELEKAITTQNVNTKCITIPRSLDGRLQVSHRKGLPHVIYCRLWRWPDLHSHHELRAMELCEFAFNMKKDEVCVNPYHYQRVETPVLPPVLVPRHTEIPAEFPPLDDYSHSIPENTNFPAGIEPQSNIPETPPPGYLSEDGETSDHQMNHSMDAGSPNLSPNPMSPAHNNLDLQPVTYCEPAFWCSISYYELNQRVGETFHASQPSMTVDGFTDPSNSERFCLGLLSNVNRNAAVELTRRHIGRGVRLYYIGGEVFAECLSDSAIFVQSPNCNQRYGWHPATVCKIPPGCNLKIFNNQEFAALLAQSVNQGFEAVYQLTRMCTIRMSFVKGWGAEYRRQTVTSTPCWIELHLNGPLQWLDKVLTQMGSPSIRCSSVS
T2 sequence (Q15796 whole entry, looked up): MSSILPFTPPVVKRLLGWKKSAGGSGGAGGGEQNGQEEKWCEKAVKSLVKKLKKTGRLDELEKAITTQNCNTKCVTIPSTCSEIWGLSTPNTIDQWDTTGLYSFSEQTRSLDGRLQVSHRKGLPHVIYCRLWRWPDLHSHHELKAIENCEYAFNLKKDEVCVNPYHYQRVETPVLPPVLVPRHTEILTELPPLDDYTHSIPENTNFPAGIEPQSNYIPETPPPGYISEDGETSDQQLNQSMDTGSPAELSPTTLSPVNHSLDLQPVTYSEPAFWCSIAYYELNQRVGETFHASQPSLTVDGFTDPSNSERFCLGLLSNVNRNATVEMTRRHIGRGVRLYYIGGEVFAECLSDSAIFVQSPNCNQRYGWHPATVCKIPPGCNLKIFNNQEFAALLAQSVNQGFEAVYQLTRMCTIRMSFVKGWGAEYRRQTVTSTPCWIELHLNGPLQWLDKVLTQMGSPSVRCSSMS
For data set [3], the system named is HSC-T6. Kind of data set: Inhibition of TGF-beta1-induced decrease of Smad7 expression in rat HSC-T6 cells at 10 uM after 1 hr by Western blot analysis. It counts as functional, cell-based. In short, it runs like this:
as §1

For data set [4], the system named is LX2. As to the kind of experiment: Inhibition of TGF-beta1-induced decrease of Smad7 expression in human LX2 cells at 10 uM after 1 hr by Western blot analysis. It counts as functional, cell-based. In short, it runs like this:
as §1

For data set [5], the system named is HSC-T6. As to the kind of experiment: Effect on Smad2/3 expression in rat HSC-T6 cells at 10 uM after 1 hr by Western blot analysis. It counts as functional, cell-based. In short, it runs like this:
as §1

Data set [6] relates to LX2. As to the kind of experiment: Effect on Smad2/3 expression in human LX2 cells at 10 uM after 1 hr by Western blot analysis. It counts as functional, cell-based. The gist of the method: as §1
Data set [7] has as its system HSC-T6. As to the kind of experiment: Inhibition of TGF-beta-induced vimentin expression in rat HSC-T6 cells at 10 uM after 48 hrs by Western blot analysis. It counts as functional, cell-based. In short, it runs like this:
(§2)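 Rat HSC-T6 (RPMI 1640) or human LX-2 (DMEM) cells, passages 18-25, at 70% confluence were serum-deprived for 24 h. After 2 h pretreatment with agent or DMSO vehicle, TGF-β1 was added without washing at a final 10 ng/mL for 48 h. Whole-cell lysates (30 μg) were blotted for vimentin, with β-actin as the loading control.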

Data set [8] concerns LX2. As to the kind of experiment: Inhibition of TGF-beta-induced vimentin expression in human LX2 cells at 10 uM after 48 hrs by Western blot analysis. It is filed as functional, cell-based. The gist of the method: as §2
Data set [9] deals with HSC-T6. As to the kind of experiment: Inhibition of TGF-beta-induced CTGF expression in rat HSC-T6 cells after 48 hrs by Western blot analysis. It counts as functional, cell-based.
Data set [10] has as its system LX2. As to the kind of experiment: Inhibition of TGF-beta-induced CTGF expression in human LX2 cells after 48 hrs by Western blot analysis. It counts as functional, cell-based.
For data set [11], the target named is T1, Mothers against decapentaplegic homolog 2/homolog 3 (Rattus norvegicus). As to the kind of experiment: Inhibition of TGF-beta1-induced Smad2/3 phosphorylation in rat HSC-T6 cells after 1 hr by Western blot analysis. It counts as cell-based. The gist of the method:
(§3)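 Serum-starved cells (24 h, no FBS) preincubated 2 h with compound at 1, 2 or 4 μM, DMSO or 10 μM SB431542. Then exposed to TGF-β1 at 10 ng/mL final for 1 h. Lysates (30 μg) immunoblotted for phospho-Smad2/3 and Smad7; membranes reprobed for total Smad2/3 and β-actin for loading.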

The target in data set [12] is T2, Mothers against decapentaplegic homolog 2/homolog 3 (Homo sapiens). Kind of data set: Inhibition of TGF-beta1-induced Smad2/3 phosphorylation in human LX-2 cells after 1 hr by Western blot analysis. It counts as cell-based. In short, it runs like this: as §3
The subject of data set [13] is HSC-T6. As to the kind of experiment: Inhibition of TGF-beta1-induced decrease of Smad7 expression in rat HSC-T6 cells after 1 hr by Western blot analysis. It counts as functional, cell-based. The gist of the method:
as §3

Data set [14] deals with LX2. As to the kind of experiment: Inhibition of TGF-beta1-induced decrease of Smad7 expression in human LX2 cells after 1 hr by Western blot analysis. It counts as functional, cell-based. In short, it runs like this:
as §3

Data set [15] relates to HSC-T6. Kind of data set: Effect on Smad2/3 expression in rat HSC-T6 cells at 1 to 4 uM after 1 hr by Western blot analysis. It counts as functional, cell-based. The gist of the method: as §3
Data set [16] deals with LX2. As to the kind of experiment: Effect on Smad2/3 expression in human LX2 cells at 1 to 4 uM after 1 hr by Western blot analysis. It is filed as functional, cell-based. The gist of the method: as §3
Data set [17] relates to HSC-T6. As to the kind of experiment: Inhibition of TGF-beta-induced alpha-SMA expression in rat HSC-T6 cells at 1 to 4 uM after 48 hrs by Western blot analysis. It is filed as functional, cell-based. The gist of the method:
(§4)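 Cells at 70% confluence serum-starved 24 h (passages 18–25). Preincubated 2 h with compound (1, 2 or 4 μM), DMSO vehicle or 10 μM SB431542, then 10 ng/mL human recombinant TGF-β1 added without wash for 48 h. Whole-cell lysates (30 μg protein) run on SDS-PAGE and immunoblotted with β-actin as loading control.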

Data set [18] has as its system LX2. As to the kind of experiment: Inhibition of TGF-beta-induced alpha-SMA expression in human LX2 cells at 1 to 4 uM after 48 hrs by Western blot analysis. It counts as functional, cell-based. In short, it runs like this:
as §4

Data set [19] deals with HSC-T6. As to the kind of experiment: Inhibition of TGF-beta-induced type-1 collagen expression in rat HSC-T6 cells after 48 hrs by Western blot analysis. It is filed as functional, cell-based. In short, it runs like this:
as §4

Data set [20] is described as follows: Cytotoxicity against human L02 cells at up to 4 uM after 48 hrs by MTT assay. It is filed as cell-based. Particulars: l02, 48 h. The gist of the method: (§5)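 MTT (5 mg/mL stock) added for 4 h at 37 °C. Formazan dissolved in DMSO, OD read at 570 nm. Viability given as % of control; mean ± SEM of three independent experiments.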
Data set [21] can be described thus: Cytotoxicity against rat HSC-T6 cells at up to 4 uM after 48 hrs by MTT assay. It is filed as cell-based. Particulars: hsc-t6, 48 h. In short, it runs like this:
as §5

The nature of data set [22]: Cytotoxicity against human LX2 cells at up to 4 uM after 48 hrs by MTT assay. It is filed as cell-based. The settings on record: lx2, 48 h. In short, it runs like this: as §5
The test system of data set [23] is HSC-T6. As to the kind of experiment: Inhibition of TGF-beta-induced vimentin expression in rat HSC-T6 cells at 1 to 4 uM after 48 hrs by Western blot analysis. It is filed as functional, cell-based. In short, it runs like this: as §4
The test system of data set [24] is LX2. Kind of data set: Inhibition of TGF-beta-induced vimentin expression in human LX2 cells at 1 to 4 uM after 48 hrs by Western blot analysis. It is filed as functional, cell-based. In short, it runs like this: as §4
For data set [25], the system named is LX2. As to the kind of experiment: Inhibition of TGF-beta-induced type-1 collagen expression in human LX2 cells after 48 hrs by Western blot analysis. It counts as functional, cell-based. The gist of the method: as §4

T1 sequence (O70436 whole entry, looked up): as the sequence (Q15796 whole entry, looked up) above, with P90A, I93V, N154S counted along it
T1 sequence (P84025 whole entry, looked up): as the sequence (P84022 whole entry, looked up) above

In the case of `NC(=O)c1ccc(-c2nc(-c3ccccn3)c(-c3ccc4c(c3)OCO4)[nH]2)cc1`, the inhibition result (in data set [1]; in data set [2]; with HSC-T6 [3]; in the data set on LX2 [4]) was “Dose-dependent effect” each time. Besides, the result with HSC-T6 [5] and in the data set with LX2 [6] was inactive. Moreover, the inhibition result with HSC-T6 [7] and in the data set on LX2 [8] was “Active” throughout.

On to `CC/C=C/C=C/[C@@]1(C)OC([C@H]2[C@@H](C)C(=O)c3cc(OC)c(O)c(O)c3[C@@]2(C)O)=C(C(=O)OC)C1=O`, for which the inhibition entry (with HSC-T6 [9]; in the data set with LX2 [10]; in data set [11]; in data set [12]; in the data set on HSC-T6 [13]; with LX2 [14]) was “Dose-dependent effect” throughout. The inhibition entry in the data set on HSC-T6 [19] and with LX2 [25] was “Dose-dependent effect” throughout. Also, the result with HSC-T6 [15] and in the data set on LX2 [16] was inactive. Further, the inhibition entry in the data set with HSC-T6 [17], in the data set on LX2 [18], with HSC-T6 [23] and with LX2 [24] was “Active” throughout. Besides, the Activity entry in data set [20], in data set [21] and in data set [22] was “Non-toxic” in each case.
